Test results: ChEMBL document CHEMBL1157337, “Interference by naturally occurring fatty acids in a noncellular enzyme-based aromatase bioassay” (J Nat Prod, 2006)

Tests used:
Aromatase [1] = target: T1, Aromatase (Homo sapiens, UniProt P11511); assay: Inhibition of aromatase in human SKBR3 cells at 10 nM relative to control; type: cell-based; parameters: scale not given: the % may be the effect or the level left; settings: SK-BR-3, human; read-out: Activity
T1 sequence (P11511 whole entry): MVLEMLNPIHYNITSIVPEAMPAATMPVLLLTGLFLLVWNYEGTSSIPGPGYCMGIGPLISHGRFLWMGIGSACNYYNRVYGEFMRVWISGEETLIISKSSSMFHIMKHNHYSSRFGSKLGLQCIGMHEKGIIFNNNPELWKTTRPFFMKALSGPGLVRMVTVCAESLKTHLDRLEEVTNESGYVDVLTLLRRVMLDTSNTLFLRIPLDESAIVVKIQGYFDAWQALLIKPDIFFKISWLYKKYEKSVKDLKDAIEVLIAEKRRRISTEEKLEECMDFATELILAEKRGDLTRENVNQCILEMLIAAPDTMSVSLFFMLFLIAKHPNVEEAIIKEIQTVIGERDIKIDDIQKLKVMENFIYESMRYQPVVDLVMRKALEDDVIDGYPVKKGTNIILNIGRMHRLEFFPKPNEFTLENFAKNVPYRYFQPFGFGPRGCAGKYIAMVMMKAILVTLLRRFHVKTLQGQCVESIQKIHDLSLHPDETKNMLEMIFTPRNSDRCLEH
In short: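 SK-BR-3 human breast cancer cells (aromatase-overexpressing), grown subconfluent in T-25 flasks, medium switched to serum-free DMEM/F12 with albumin, transferrin, insulin; treated in triplicate 24 h (0.1% DMSO negative control). Then 50 nM androstenedione plus 2 µCi [1β-3H]androstenedione for 6 h; 3H2O counted after TCA, CHCl3 and charcoal cleanup; normalized to DNA-determined cell number, expressed as percent control activity.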

Aromatase [2] = target: T1, Aromatase; assay: Inhibition of aromatase in human SKBR3 cells at 100 uM relative to control; type: cell-based; parameters: scale not given: the % may be the effect or the level left; settings: SK-BR-3, human; read-out: Activity
In short: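 Test agents at 100 µM on aromatase-overexpressing SK-BR-3 cells in T-25 flasks, serum-free DMEM/F12 with albumin/transferrin/insulin, triplicate, 24 h exposure (0.1% DMSO negative control, 10 nM letrozole positive control). Medium replaced with 50 nM androstenedione plus 2 µCi [1β-3H]androstenedione, 6 h; released 3H2O scintillation-counted, corrected for blanks and DNA-based cell count; percent control activity.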

Aromatase [3] = target: T1, Aromatase; assay: Inhibition of aromatase in human placental microsomes at 20 ug/ml by radiometric method relative to control; parameters: species or system Placenta; scale not given: the % may be the effect or the level left; settings: read-out: Activity
In short: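 Human term placental microsomes (50 µg) with sample at 20 µg/mL, 100 nM [1β-3H]androstenedione, 0.1 M K phosphate pH 7.0, 5% propylene glycol, NADPH-regenerating system; 37 °C, 15 min, CHCl3 quench and extraction; aqueous 3H2O counted; triplicate.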

Aromatase [4] = target: T1, Aromatase; assay: Inhibition of aromatase in human placental microsomes by radiometric method; parameters: species or system Placenta
In short: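 Placental microsomal aromatase (50 µg), 100 nM [1β-3H]androstenedione, pH 7.0 phosphate buffer, 5% propylene glycol, NADPH-regenerating system, 37 °C for 15 min; 3H2O in the aqueous phase counted after CHCl3 extraction, boiled-enzyme background. Eight inhibitor concentrations spanning 1–100 µM; IC50 by nonlinear regression.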

Row | activity at 0.01 µM (Aromatase [1]) [%] | activity at 100 µM (Aromatase [2]) [%] | activity at 20 µg/mL (Aromatase [3]) [%] | IC50 (Aromatase [4]) [µM] | SMILES
1 | 3.9 |  |  |  | N#Cc1ccc(C(c2ccc(C#N)cc2)n2cncn2)cc1 [LETROZOLE]
2 |  | 94.4 | 15.7 | 16.8 | CC/C=C\C/C=C\C/C=C\C/C=C\C/C=C\CCCCCC(=O)O [DOCOSAPENTAENOIC ACID]
3 |  | 98.2 | 12.4 | 33.2 | CC/C=C\C/C=C\C/C=C\C/C=C\C/C=C\C/C=C\CCC(=O)O [DOCONEXENT]
4 |  |  | 76.2 |  | CCCCCCCCCCCCCCC(=O)O [PENTADECANOIC ACID]
5 |  | 99.3 | 19.5 | 32.7 | CCCCCCCC/C=C\CCCCCCCC(=O)O [OLEIC ACID]
6 |  |  | 66.7 |  | CCCCCCCCCCCCCC(=O)O [MYRISTIC ACID]
7 |  | 138 | 30.2 | 53.2 | CC/C=C\C/C=C\C/C=C\C/C=C\C/C=C\CCCC(=O)O [ICOSAPENT]
8 |  |  | 83.2 |  | CCCCCCCCCCCCCCCC(=O)O [PALMITIC ACID]
9 |  | 92.8 | 49.5 | 44.2 | CC/C=C\C/C=C\C/C=C\CCCCCCCC(=O)O [LINOLENIC ACID]

Row | SMILES | activity at 0.01 µM (Aromatase [1]) [%] | activity at 100 µM (Aromatase [2]) [%] | activity at 20 µg/mL (Aromatase [3]) [%] | IC50 (Aromatase [4]) [µM]
10 | CCCCC/C=C\C/C=C\C/C=C\C/C=C\CCCC(=O)O [ARACHIDONIC ACID] |  | 147 | 11.5 | 28.2
11 | CCCCC/C=C\C/C=C\CCCCCCCC(=O)O [LINOLEIC ACID] |  | 148 | 22.5 | 48
12 | CCCCCCCCCCCCCCCCCC(=O)O [STEARIC ACID] |  |  | 89.4 | 
